In ChEMBL document CHEMBL1141343, “Scalarane sesterterpenes from a marine sponge of the genus Spongia and their FXR antagonistic activity” (J Nat Prod, 2007):
The source made the active and inactive calls. The calls are words filed in the database; no cut-off is given here.

Legend:
Bile acid receptor = target: T1, Bile acid receptor (Homo sapiens, UniProt Q96RI1); test: Antagonist activity at human FXR expressed in monkey CV1 cells after 24 hrs by ecdysone receptor response element-driven luciferase reporter assay; assay type: functional, cell-based, CV-1
T1 sequence (Q96RI1 whole entry): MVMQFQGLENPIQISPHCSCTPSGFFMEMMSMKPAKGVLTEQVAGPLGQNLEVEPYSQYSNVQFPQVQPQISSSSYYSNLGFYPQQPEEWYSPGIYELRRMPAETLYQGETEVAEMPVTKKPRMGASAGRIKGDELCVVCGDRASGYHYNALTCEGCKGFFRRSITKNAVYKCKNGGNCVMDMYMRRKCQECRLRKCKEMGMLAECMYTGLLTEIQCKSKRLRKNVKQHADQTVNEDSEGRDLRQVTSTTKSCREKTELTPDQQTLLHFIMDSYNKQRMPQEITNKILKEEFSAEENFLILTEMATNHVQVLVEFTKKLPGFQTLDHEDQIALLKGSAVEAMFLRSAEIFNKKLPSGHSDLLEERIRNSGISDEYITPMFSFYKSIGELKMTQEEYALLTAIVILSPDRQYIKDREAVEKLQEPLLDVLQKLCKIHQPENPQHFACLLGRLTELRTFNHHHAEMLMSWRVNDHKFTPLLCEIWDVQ
Procedure, shortened: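 Full-length human FXR, EcRE-driven luciferase reporter and β-galactosidase plasmid cotransfected into CV-1 cells, seeded 24 h beforehand in DMEM with 10% lipid-depleted FBS at 37 °C, 5% CO2. After a further 24 h, cells were exposed to compound or DMSO vehicle with 50 µM CDCA. Harvest was at 24 h, with luciferase normalized to β-galactosidase. Triplicate wells, three repeats.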

[1] = Cytotoxicity against monkey CV1 cells after 24 hrs by MTT assay; assay type: cell-based; details: Chlorocebus aethiops, CV-1, 24 h
Procedure, shortened: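 CV-1 monkey kidney cells plated in DMEM with 10% FBS at 37 °C, 5% CO2, grown 24 h, then exposed to compounds at a range of concentrations for 24 h. MTT at 1 mg/mL added for 1 h at 37 °C. Formazan dissolved in DMSO and absorbance read at 450 nm. Each experiment repeated more than three times.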

[2] = target: T2, Bile acid receptor (Homo sapiens) (UniProt Q96RI1); test: Inhibition of CDCA-mediated interaction between FXR ligand binding domain and SRC1 at 25 uM by SPR spectroscopy
T2 sequence (whole entry): T1 sequence (Q96RI1 whole entry)
Procedure, shortened: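 Human FXR LBD (4 µM) preincubated 1 h with compound plus 50 µM CDCA, then injected for 120 s over an immobilized SRC-1 coactivator peptide surface, followed by a 120 s buffer wash. Biacore SPR, 25 °C.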

| SMILES | IC50 (Bile acid receptor) [µM] | IC50 [1] [µM] | Activity [2] |
| --- | --- | --- | --- |
| C[C@@]1(CO)CCC[C@]2(C)[C@H]3C[C@@H](O)[C@]4(C)[C@H]5COC(=O)C5=CC[C@H]4[C@]3(C)CC[C@@H]12 | 2.4 | 49.4 | – |
| CC1(C)CCC[C@]2(C)[C@H]3C[C@@H](O)[C@]4(C)[C@@H]5C(=CC[C@H]4[C@]3(C)CC[C@@H]12)C(=O)O[C@H]5O | 75 | 77.2 | Active |
| C[C@]1(CO)CCC[C@]2(C)[C@H]3C[C@@H](O)[C@]4(C)[C@H]5COC(=O)C5=CC[C@H]4[C@]3(C)CC[C@@H]12 | > 100 | > 100 | – |
| CC(=O)O[C@@H]1C[C@@H]2[C@@]3(C)CCCC(C)(C)[C@@H]3CC[C@@]2(C)[C@@H]2CC=C3C(=O)O[C@@H](O)[C@@H]3[C@@]12C | 60.4 | 75.1 | Active |
| CO[C@@H]1OC(=O)C2=CC[C@H]3[C@]4(C)CC[C@H]5C(C)(C)CCC[C@]5(C)[C@H]4C[C@@H](O)[C@]3(C)[C@H]21 | 24 | 48 | Active |
| CC1(C)CCC[C@]2(C)[C@H]3C[C@@H](O)[C@]4(C)[C@H]5COC(=O)C5=CC[C@H]4[C@]3(C)CC[C@@H]12 | 31.6 | 41.4 | Active |
